From paper PMC2976041 (Biochemistry, 2010)

The molecules below were run against T1, GFP-myo1e-tail (His6-GFP-myo1e-tail) (Homo sapiens, UniProt Q12965) (assay: LUV sedimentation, GFP fluorescence of supernatant).
T1 sequence (Q12965 710-1108): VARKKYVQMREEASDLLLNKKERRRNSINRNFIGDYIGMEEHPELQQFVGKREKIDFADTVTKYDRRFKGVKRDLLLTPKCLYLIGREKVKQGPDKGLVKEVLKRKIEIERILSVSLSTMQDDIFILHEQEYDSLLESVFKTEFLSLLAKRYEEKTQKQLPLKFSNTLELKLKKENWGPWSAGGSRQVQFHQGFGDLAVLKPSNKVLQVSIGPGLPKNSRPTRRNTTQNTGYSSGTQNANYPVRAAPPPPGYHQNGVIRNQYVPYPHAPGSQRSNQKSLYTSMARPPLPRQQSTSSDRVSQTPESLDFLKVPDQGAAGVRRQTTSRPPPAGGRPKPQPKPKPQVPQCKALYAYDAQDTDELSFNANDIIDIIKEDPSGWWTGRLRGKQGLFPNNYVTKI
Assay type: binding
Summary of the method: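 His6-GFP-myo1e-tail co-expressed with calmodulin in Sf9 cells, purified on Ni-NTA then MonoS, and quantified by A488 (ε 55,000 M⁻¹cm⁻¹). 40 nM protein was mixed with sucrose-loaded 100-nm LUVs (e.g., DOPC with 2% phosphoinositide) in HNa100 (10 mM HEPES pH 7.0, 100 mM NaCl, 1 mM EGTA, 1 mM DTT) with 1 µM calmodulin and 0.25 mg/ml GST. Spun 150,000 × g, 30 min, 25°C; supernatant GFP fluorescence read. Hyperbolic fit gave K_eff versus total lipid.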

Row | Kd | SMILES
1 | 13 ± 2.1 µM | CCCCCCCC/C=C\CCCCCCCC(=O)OC[C@H](COP(=O)(O)O[C@@H]1[C@H](O)[C@H](OP(=O)(O)O)[C@@H](O)[C@H](OP(=O)(O)O)[C@H]1O)OC(=O)CCCCCCC/C=C\CCCCCCCC [2% 18:1 PtdIns(3,5)P2, 1,2-dioleoyl-sn-glycerol-3-phospho-(1’-myo-inositol-3’,5’-bisphosphate)]
2 | > 400 µM | CCCCCCCC/C=C\CCCCCCCC(=O)OC[C@H](COP(=O)([O-])OCC[N+](C)(C)C)OC(=O)CCCCCCC/C=C\CCCCCCCC [100% DOPC, 1,2-dioleoyl-sn-glycero-3-phosphocholine]
3 | 3.2 ± 0.4 µM | CCCCCCCC/C=C\CCCCCCCC(=O)OC[C@H](COP(=O)(O)O[C@H]1[C@H](O)[C@@H](OP(=O)(O)O)[C@H](OP(=O)(O)O)[C@@H](OP(=O)(O)O)[C@H]1O)OC(=O)CCCCCCC/C=C\CCCCCCCC [2% 18:1 PtdIns(3,4,5)P3, 1,2-dioleoyl-sn-glycerol-3-phospho-(1’-myo-inositol-3’,4’,5’-trisphosphate)]

Row | SMILES | Kd
4 | CCCCCCCC/C=C\CCCCCCCC(=O)OC[C@H](COP(=O)(O)OC[C@H](N)C(=O)O)OC(=O)CCCCCCC/C=C\CCCCCCCC [80% DOPS, 1,2-dioleoyl-sn-glycero-3-phospho-L-serine] | 0.51 ± 0.1 µM
